Variants at the floor of the assay were thinned out.
B1: tRNA (parent)
chain: GUUCCGUUGGCGUAAUGGUAACGCGUCUCCCUCCUAAGGAGAAGACUGCGGGUUCGAGUCCCGUACGGAACG

Variants of: B1
Assay: yeast fitness relative to wild type (ratio to wild type); higher = fitter; tRNA-Arg(CCU), competitive growth, 37 C, YPD
Outline: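 Start and end populations of a pooled competition were compared by 100-nucleotide paired-end sequencing of gene amplicons. The Saccharomyces cerevisiae strains carried tRNA-Arg(CCU) gene variants at the native genomic locus, synthesised with a 3% per-site mutation rate at 69 sites, and competed in YPD at 37°C for 24 hours in six parallel replicates. Darwinian fitness relative to wild type was based on the change in genotype frequencies. Genotypes required ≥ 100 starting reads, and estimates < 0.5 were set to 0.5.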

Variant | yeast fitness
GUUCAGUUGGCGUAAUGGUACCGCGUCUCGCUCUUAACGAGAAGACUGUGGGUUCGAGUCCCGUACGGACCG [C5A A21C C30G C34U G38C C49U A70C] | 0.551
GUUCAGUUGGCGUAAUGGUAGCGCGUCUCCGUCCUAAGGAGAAGACUGCGGGUUCCAGAGCGGUACGGACCG [C5A A21G C31G G56C U59A C60G C62G A70C] | ≤ 0.5
GUUCAGUUGGCGUAAUGGUACCGCGUCUCCCUCGUAAGGAGAAGACUGCGGGUUCGAGUGCCGUACGGAGCG [C5A A21C C34G C60G A70G] | ≤ 0.5
GUUCAGUUGGCGUAAUGGUAACGCGUCUCCCUCCUAAGGAGAAGUCUGCGGGUUCGAGUCCCGUACGGUACG [C5A A45U A69U] | 0.801
GUUCAGUUGGCGUAAUGGUAGCGUGUCUCCCUCCUAAGGAGAAGUCUGCGGGUUCGUGUCCCGUACGGAACG [C5A A21G C24U A45U A57U] | 0.603
GUUCAGUUGGCGUAAUGGUAUCGUGUGUCCCUCCUAAGGAGAAGACUGCGGGUUCGAGUCCCGUACGGAACG [C5A A21U C24U C27G] | ≤ 0.5
GUUCAGUUGGCGUAAUGGUAGCGCGUCUCCCUCCUAAGGAGAAGACUGCGGGUUCGAGUCCCGUUCGGAACG [C5A A21G A65U] | 0.655
GUUCAGUUGGCGUAAUGGUAACGCGUCUCCCUCCUAAGGAGAAGACUGCGGGUUCGUGUCGCGUACGGAACG [C5A A57U C61G] | ≤ 0.5
GUUCAGUUGGCGUAAUGGUAACGCGUCUCCCUCCUAAGGAGACGACUGCGGGUUCGAGUCCCGUUCGGAACG [C5A A43C A65U] | ≤ 0.5
GUUCAGUUGGCGUAAUGGUAACGCGUCUCCCUCCUAAGGAGAAGACUGCGGGUUCGAGUCCCGUACGGAUCG [C5A A70U] | 0.822
GUUCAGUUGGCGUAAUGGUAACGCGUCUCCCUCCUAAGGAGAAGACUGCGGGUUCGAGUCCCGUACGGACCG [C5A A70C] | 0.982
GUUCAGUUGGCGUAAUGGUAUCGUGUGUCCCUCCUAAGGAGAAGACUGCGGGUUUGAGUCCCGUACGGAACG [C5A A21U C24U C27G C55U] | ≤ 0.5
GUUCAGUUGGCGUAAUGGUAUCGCGUCUCCCUCCUAAGGAGAAGACUGCGGGUUCGAGUCCCGUGCGGAACG [C5A A21U A65G] | 0.636
GUUCAGUUGGCGUAAUGGUAGCGCGUCUCCGUCCUAAGGAGAAGACUGCGGGGUCGAGUCCCGUACGGAACG [C5A A21G C31G U53G] | ≤ 0.5
GUUCAGUUGGCGUAAUGGUACCGCGUCUCCCUCCUAAGGAGAAGACUGCGGGUUCGAGUCCCGUACGGAACG [C5A A21C] | 0.821
GUUCAGUUGGCGUAAUGGUACCGCGUCUCCCUCCUAAGGAGAUGAGUGCGGGUUCGAGUCCCGUACGGAACG [C5A A21C A43U C46G] | 0.541
GUUCAGUUGGCGUAAUGGUAACGCGUCUCCCUCCUAUGGAGAAGACUGUGGGUUCGAGUCCCGUACGGAACG [C5A A37U C49U] | ≤ 0.5
GUUCAGUUGGCGUAAUGGUAACGCGUCUCCCUCCUACGGAGAAGACUGCGGGUUACAGUCCCGUACGGAACG [C5A A37C C55A G56C] | ≤ 0.5
GUUCAGUUGGCGUAAUGGUAGCGCGUCUCCCGCCUAAGGAGAAGACUGCGGGUUCGAGUCCCGUACGGAACG [C5A A21G U32G] | ≤ 0.5

Variant | yeast fitness
GUUCAGUUGGCGUAAUGGUAACGCGUCUCCCUCCUACGGAGAAGACUGCGGGUUCGAGUCCCGUACGGAACG [C5A A37C] | 0.77
GUUCAGUUGGCGUAAUGGUAACGCGUCUCCCUCCUAAGGUGAAGACUCCGGGUUCGAGUCCCAUACGGAACG [C5A A40U G48C G63A] | ≤ 0.5
GUUCAGUUGGCGUAAUGGUAACGCGUCUCCCUCCUAAGGAGGAGACUGCGGGUUCGAGUCCCGUACGGAACG [C5A A42G] | 0.964
GUUCAGUUGGCGUAAUGGUAACGCGUCUCCCUCCUAAGGAGUAGACUGCGGGUUCGAGUCCCGUACGGAACG [C5A A42U] | 0.767
GUUCAGUUGGCGUAAUGGUAACGCGUCUCCCUCCUAAGGAGCAGACUGCGGGUUCGAGUCCCGUACGGAACG [C5A A42C] | 0.842
GUUCAGUUGGCGUAAUGGUAACGCGUCUCCCUCCUAAGGAGCAGACUGCGGGUUCGAGUCCCAUACGGAACG [C5A A42C G63A] | ≤ 0.5
GUUCAGUUGGCGUAAUGGUAACGCGUCUCCCUCCUAAGGAGCAGACUGCGGGUUCGAGUCCCCUACGGAACG [C5A A42C G63C] | ≤ 0.5
GUUCAGUUGGCGUAAUGGUAACGCGUCUCCCUCCUAAGGGGAAGACUGUGGGUUCGAGUCCCGUACGGAACG [C5A A40G C49U] | 0.548
GUUCAGUUGGCGUAAUGGUAACGCGUCUCCCUCCUAAGGAGAAGGCUGCGGGUUCGAGUCCCGUACGGAACG [C5A A45G] | 0.937
GUUCAGUUGGCGUAAUGGUAACGCGUCUCCCUCCUAAGGAGAAGUCUGCGGGUUCGAGUCCCGUACGGAACG [C5A A45U] | 0.877
GUUCAGUUGGCGUAAUGGUAACGCGUCUCCCUCCUAAGGGGAAGACUGCGGGUUCGAGUCCCGUACGGAACG [C5A A40G] | 0.713
GUUCAGUUGGGGUAAUGGUAACGCGUCUCCCUCCUAAGGAGAAGACUGCGGGUUCGAGUCCCGUACGGAACG [C5A C11G] | 0.657
GUUCAGUUGGCGUAAUGGUAACGCGUCUCCCUCCUAAGGAGAAGACUGCGGGUUCGGGUCCCGUACGGAACG [C5A A57G] | 0.767
GUUCAGUUGGCGUAAUGGUAACGCGUCUCCCUCCUAAGGAGAAGACUGCGGGUUCGCGUCCCGUACGGAACG [C5A A57C] | 0.719
GUUCAGUUGGCGUAAUGGUAACGCGUCUCCCUCCUAAGGAGACGUCUGCGGGCUCGAGUCCCGUACGGAACG [C5A A43C A45U U53C] | 0.615
GUUCAGUUGGAGUAAUGGUAACGCGUCUCCCUCCUAAGGAGAAGACUGCGGGUUCGAGAGCCGUACGGAACG [C5A C11A U59A C60G] | ≤ 0.5
GUUCAGUUGGCGUAAUGGUAACGCGUCUCCCUCCUAAGGAGAGGACUGCGGGUUUGAGUCCCGUAGGGAACG [C5A A43G C55U C66G] | ≤ 0.5
GUUCAGUUGGCGUAAUGGUAACGCGUCUCCCUCCUAGGGAGAAGACUGCGGGUUCGAGUCCCGUUCGGAACG [C5A A37G A65U] | 0.532
